Consider two compounds from ChEMBL document CHEMBL3588768, “Synthesis and bioactivity of tripolinolate A from Tripolium vulgare and its analogs” (Bioorg Med Chem Lett, 2015).

In assay [1] the test system is U-87 MG. In words: Induction of apoptosis in human U87MG cells assessed as late apoptotic cells at 40 uM after 72 hrs by annexin V-FITC/PI staining-based flow cytometric analysis (reference value: 3.23%). It is filed as functional, U-87MG ATCC. For orientation: A flow cytometer gives signals particle by particle.
Assay [2] concerns Escherichia coli. In words: Antimicrobial activity against Escherichia coli after 5 to 12 hrs by micro broth dilution assay. It is filed as functional, organism-based. (In general: Dilution methods test growth across graded concentrations, often in twofold steps.)
In assay [3] the test system is U-87 MG. In words: Induction of apoptosis in human U87MG cells assessed as viable cells at 40 uM after 72 hrs by annexin V-FITC/PI staining-based flow cytometric analysis (reference value: 93.12%). It is filed as functional, U-87MG ATCC. Conditions: read-out: Activity.
Assay [4] has as its system SW-620. Nature of the assay: Antiproliferative activity against human SW620 cells after 72 hrs by sulforhodamine B assay. It is filed as functional, cell-based. Conditions: for IC50: SW-620, 72 h. The procedure, abridged: (§1)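 Sulforhodamine B assay on glioma (U251, U87-MG) and colorectal (HCT-15, SW620) cancer cells. Cells were exposed to a range of compound concentrations for 72 h, then stained with SRB. IC50 values were derived from the dose–response. Doxorubicin served as positive control.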

The test system of assay [5] is U-87 MG. In words: Induction of apoptosis in human U87MG cells assessed as bright blue nuclear pyknosis at 20 uM by DAPI staining. In kind it is functional, cell-based. Conditions: U-87MG ATCC. The procedure, abridged:
(§2)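 U87-MG glioma cells were exposed to compound at 20 µM for 72 h, then double-stained with DAPI and propidium iodide. Cells were viewed by fluorescence microscopy. Condensed bright-blue DAPI nuclei were scored as apoptotic; red PI-stained cells were scored as necrotic.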

The subject of assay [6] is U-87 MG. Nature of the assay: Induction of apoptosis in human U87MG cells assessed as necrotic cells at 40 uM after 72 hrs by annexin V-FITC/PI staining-based flow cytometric analysis (reference value: […]). It is filed as functional, U-87MG ATCC.
The subject of assay [7] is U-87 MG. In words: Induction of apoptosis in human U87MG cells assessed as early apoptotic cells at 40 uM after 72 hrs by annexin V-FITC/PI staining-based flow cytometric analysis (reference value: 3.41%). It is filed as functional, U-87MG ATCC.
For assay [8], the system named is U-87 MG. Nature of the assay: Induction of apoptosis in human U87MG cells assessed as total apoptotic cells at 40 uM after 72 hrs by annexin V-FITC/PI staining-based flow cytometric analysis (reference value: 6.64%). It is filed as functional, U-87MG ATCC.
Assay [9] concerns U-87 MG. In words: Antiproliferative activity against human U87MG cells after 72 hrs by sulforhodamine B assay. It is filed as functional, cell-based, U-87MG ATCC. Conditions: for inhibition: U-87MG ATCC. The procedure, abridged:
as §1
In general terms: In SRB staining, fixed cells bind dye roughly in proportion to their protein.

Assay [10] has as its system Staphylococcus aureus. In words: Antimicrobial activity against Staphylococcus aureus after 5 to 12 hrs by micro broth dilution assay. It is filed as functional, organism-based.
Assay [11] has as its system U-251. In words: Antiproliferative activity against human U251 cells after 72 hrs by sulforhodamine B assay. It is filed as functional, cell-based. As to conditions: for IC50: U-251, 72 h. The method, boiled down:
as §1

Assay [12] relates to U-87 MG. In words: Induction of apoptosis in human U87MG cells assessed as necrotic cells at 20 uM by PI staining. In kind it is functional, cell-based. Conditions: U-87MG ATCC. The method, boiled down:
as §2

For assay [13], the system named is HCT-15. Nature of the assay: Antiproliferative activity against human HCT15 cells after 72 hrs by sulforhodamine B assay. In kind it is functional, cell-based. Conditions: for IC50: HCT-15, 72 h. The procedure, abridged:
as §1

In assay [14] the test system is U-87 MG. In words: Induction of apoptosis in human U87MG cells assessed as viable cells at 20 uM after 72 hrs by annexin V-FITC/PI staining-based flow cytometric analysis (reference value: 93.12%). It is filed as functional, U-87MG ATCC. As to conditions: read-out: Activity.
The subject of assay [15] is U-87 MG. In words: Induction of apoptosis in human U87MG cells assessed as total apoptotic cells at 20 uM after 72 hrs by annexin V-FITC/PI staining-based flow cytometric analysis (reference value: 6.64%). In kind it is functional, U-87MG ATCC.
The test system of assay [16] is U-87 MG. In words: Induction of apoptosis in human U87MG cells assessed as late apoptotic cells at 20 uM after 72 hrs by annexin V-FITC/PI staining-based flow cytometric analysis (reference value: 3.23%). It is filed as functional, U-87MG ATCC.
Assay [17] relates to U-87 MG. Nature of the assay: Induction of apoptosis in human U87MG cells assessed as necrotic cells at 20 uM after 72 hrs by annexin V-FITC/PI staining-based flow cytometric analysis (reference value: 0.24%). In kind it is functional, U-87MG ATCC.
For assay [18], the system named is U-87 MG. Nature of the assay: Induction of apoptosis in human U87MG cells assessed as early apoptotic cells at 20 uM after 72 hrs by annexin V-FITC/PI staining-based flow cytometric analysis (reference value: 3.41%). It is filed as functional, U-87MG ATCC.

Active and inactive are the calls of the source. The rule behind the calls is not given here.

Take `COc1cc(/C=C/COC(C)=O)ccc1OC(C)=O`: the Activity in [1] is 35.71%; in assay [6], 0.57%; in assay [7] it was 21.62%; in assay [8], 57.33%. Besides, the inhibition entry in assay [2] and in assay [10] was “inactive” each time. Moreover, the viability at 40 µM in assay [3] came to 42.1%. In addition, the inhibition result in assay [4], in assay [9], in assay [11] and in [13] was “Dose-dependent effect” each time. The half-maximal inhibitory concentration (IC50) in assay [4] amounted to 0.36 µM; in [9], 1.06 µM; in [11], 9.71 µM; in [13], 3.26 µM. Besides, the outcome in assay [5] and in [12] was Active.
For the compound `CC[C@H](C)C(=O)Oc1ccc(/C=C/COC(C)=O)cc1OC`, the inhibition entry in assay [2] and in assay [10] was “inactive” in each case. In addition, the inhibition entry in assay [4], in assay [9], in assay [11] and in assay [13] was “Dose-dependent effect” throughout. The concentration for half-maximal inhibition (IC50) in assay [4] was found to be 0.99 µM; in [9], 0.48 µM; in assay [11] it was 12.9 µM; in assay [13] it was 4.58 µM. The outcome in assay [5] and in assay [12] was Active. For the same compound, the viability at 20 µM in assay [14] was determined as 54.5%. Also, the Activity was determined as 45.14% in assay [15], 36.12% in [16], 0.37% in assay [17] and 9.02% in [18].

In general, IC50 refers to the concentration needed to halve the response being measured. High values mean weaker potency in that assay, low ones greater potency in that assay.
